In ChEMBL document CHEMBL5303300, “EUbOPEN Chemogenomics Library - Multiplex” (2023):
Values joined by “and” are separate entries in the source; they are usually repeats but may differ in a detail not shown here. Identical values can stand only once.

Tested on: HEK-293T
Assay: Multiplex assay against HEK293T
Assay type: toxicity, cell-based
Details: human, number of replicates 2
Procedure, shortened: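 Values for tubulin, mitochondrial-mass and membrane-permeability phenotypes are per cents of cells with healthy nuclei. These cells were identified by CellPathfinder machine-learning gating of live cells that had been stained at seeding with Hoechst33342, BioTracker Green Microtubule Cytoskeleton Dye, MitoTracker Red and Annexin V Alexa Fluor 680 and imaged on a CQ1 microscope at 37°C and 5% CO2 after compound addition. The gating first set Hoechst high-intensity objects apart from normal cells, then split normal cells into healthy, pyknosed or fragmented nuclei, and pyknosed cells into mitotic or apoptotic.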

[1] = 12 h, 1 µM, compound concentration 1 uM
[2] = 12 h, 10 µM, compound concentration 10 uM
[3] = 24 h, 1 µM, compound concentration 1 uM
[4] = 24 h, 10 µM, compound concentration 10 uM
[5] = 48 h, 1 µM, compound concentration 1 uM
[6] = 48 h, 10 µM, compound concentration 10 uM

## CNC(=O)c1c(F)cccc1Nc1nc(Nc2cc3c(cc2OC)CCN3C(=O)CN(C)C)nc2[nH]ccc12
[1]
  Population Apoptotic (%): 62% and 55%
  Population Fragmented Nuclei (%): 4% and 2%
  Population Healthy Nuclei (%): 82% and 86%
  Population Hoechst High Intensity Objects (%): 12%
  Population Membrane Permeable-Phenotype (%): 1% and 0%
  Population Mitochondria Different-Phenotype (%): 46% and 51%
  Population Mitotic Cells (%): 37% and 44%
  Population Normal (%): 87%
  Population Pyknosed Nuclei (%): 13% and 10%
  Population Tubulin-Different-Phenotype (%): 81% and 83%
  Total Cell Count: 326 and 308
[2]
  Population Apoptotic (%): 45% and 56%
  Population Fragmented Nuclei (%): 7%
  Population Healthy Nuclei (%): 75% and 73%
  Population Hoechst High Intensity Objects (%): 44% and 47%
  Population Membrane Permeable-Phenotype (%): 4% and 2%
  Population Mitochondria Different-Phenotype (%): 66% and 59%
  Population Mitotic Cells (%): 54% and 44%
  Population Normal (%): 55% and 52%
  Population Pyknosed Nuclei (%): 17% and 19%
  Population Tubulin-Different-Phenotype (%): 94% and 93%
  Total Cell Count: 246 and 244
[3]
  Population Apoptotic (%): 40% and 83%
  Population Fragmented Nuclei (%): 9% and 7%
  Population Healthy Nuclei (%): 84% and 88%
  Population Hoechst High Intensity Objects (%): 12% and 9%
  Population Membrane Permeable-Phenotype (%): 0%
  Population Mitochondria Different-Phenotype (%): 34% and 30%
  Population Normal (%): 87% and 90%
  Population Pyknosed Nuclei (%): 5% and 4%
  Population Tubulin-Different-Phenotype (%): 81% and 79%
  Total Cell Count: 390 and 332
[4]
  Population Apoptotic (%): 37% and 38%
  Population Fragmented Nuclei (%): 6%
  Population Healthy Nuclei (%): 79% and 80%
  Population Hoechst High Intensity Objects (%): 37% and 45%
  Population Membrane Permeable-Phenotype (%): 8% and 4%
  Population Mitochondria Different-Phenotype (%): 45% and 40%
  Population Mitotic Cells (%): 62% and 61%
  Population Normal (%): 62% and 54%
  Population Pyknosed Nuclei (%): 14% and 12%
  Population Tubulin-Different-Phenotype (%): 93% and 94%
  Total Cell Count: 266 and 259
[5]
  Population Apoptotic (%): 25% and 66%
  Population Fragmented Nuclei (%): 16% and 11%
  Population Healthy Nuclei (%): 80% and 86%
  Population Hoechst High Intensity Objects (%): 21% and 30%
  Population Membrane Permeable-Phenotype (%): 1%
  Population Mitochondria Different-Phenotype (%): 4% and 8%
  Population Mitotic Cells (%): 75% and 33%
  Population Normal (%): 78% and 69%
  Population Pyknosed Nuclei (%): 2% and 1%
  Population Tubulin-Different-Phenotype (%): 63% and 69%
  Total Cell Count: 741 and 531
[6]
  Population Apoptotic (%): 57% and 71%
  Population Fragmented Nuclei (%): 9%
  Population Healthy Nuclei (%): 80% and 77%
  Population Hoechst High Intensity Objects (%): 29% and 35%
  Population Membrane Permeable-Phenotype (%): 5% and 7%
  Population Mitochondria Different-Phenotype (%): 18% and 11%
  Population Mitotic Cells (%): 42% and 28%
  Population Normal (%): 70% and 64%
  Population Pyknosed Nuclei (%): 9% and 13%
  Population Tubulin-Different-Phenotype (%): 87%
  Total Cell Count: 402 and 414

## CN1CCN(c2ccc(-n3cc(-c4ccncc4OCC4CCNCC4)cn3)cc2)CC1
[1]
  Population Apoptotic (%): 50% and 48%
  Population Fragmented Nuclei (%): 4% and 3%
  Population Healthy Nuclei (%): 86% and 85%
  Population Hoechst High Intensity Objects (%): 7% and 5%
  Population Membrane Permeable-Phenotype (%): 4% and 2%
  Population Mitochondria Different-Phenotype (%): 9% and 10%
  Population Mitotic Cells (%): 50% and 51%
  Population Normal (%): 92% and 94%
  Population Pyknosed Nuclei (%): 9% and 11%
  Population Tubulin-Different-Phenotype (%): 38%
  Total Cell Count: 587 and 556
[2]
  Population Apoptotic (%): 88% and 66%
  Population Fragmented Nuclei (%): 1%
  Population Healthy Nuclei (%): 94% and 95%
  Population Hoechst High Intensity Objects (%): 3% and 5%
  Population Membrane Permeable-Phenotype (%): 4% and 6%
  Population Mitochondria Different-Phenotype (%): 28% and 17%
  Population Mitotic Cells (%): 11% and 33%
  Population Normal (%): 96% and 94%
  Population Pyknosed Nuclei (%): 3% and 2%
  Population Tubulin-Different-Phenotype (%): 71% and 76%
  Total Cell Count: 452 and 604
[3]
  Population Apoptotic (%): 29% and 50%
  Population Fragmented Nuclei (%): 6% and 7%
  Population Healthy Nuclei (%): 84% and 83%
  Population Hoechst High Intensity Objects (%): 8% and 7%
  Population Membrane Permeable-Phenotype (%): 3% and 1%
  Population Mitochondria Different-Phenotype (%): 2% and 6%
  Population Mitotic Cells (%): 70% and 50%
  Population Normal (%): 91% and 92%
  Population Pyknosed Nuclei (%): 8% and 9%
  Population Tubulin-Different-Phenotype (%): 18% and 21%
  Total Cell Count: 857 and 751
[4]
  Population Apoptotic (%): 66% and 54%
  Population Fragmented Nuclei (%): 4% and 3%
  Population Healthy Nuclei (%): 93% and 94%
  Population Hoechst High Intensity Objects (%): 7% and 6%
  Population Membrane Permeable-Phenotype (%): 6% and 8%
  Population Mitochondria Different-Phenotype (%): 20% and 11%
  Population Mitotic Cells (%): 33% and 45%
  Population Normal (%): 92% and 93%
  Population Pyknosed Nuclei (%): 1%
  Population Tubulin-Different-Phenotype (%): 75% and 80%
  Total Cell Count: 463 and 591
[5]
  Population Apoptotic (%): 11% and 20%
  Population Fragmented Nuclei (%): 16% and 11%
  Population Healthy Nuclei (%): 79% and 85%
  Population Hoechst High Intensity Objects (%): 10% and 9%
  Population Membrane Permeable-Phenotype (%): 3%
  Population Mitochondria Different-Phenotype (%): 0% and 2%
  Population Mitotic Cells (%): 88% and 80%
  Population Normal (%): 89% and 90%
  Population Pyknosed Nuclei (%): 4% and 3%
  Population Tubulin-Different-Phenotype (%): 7% and 11%
  Total Cell Count: 1935 and 1522
[6]
  Population Apoptotic (%): 81% and 57%
  Population Fragmented Nuclei (%): 11% and 10%
  Population Healthy Nuclei (%): 86% and 85%
  Population Hoechst High Intensity Objects (%): 9%
  Population Membrane Permeable-Phenotype (%): 4%
  Population Mitochondria Different-Phenotype (%): 6% and 10%
  Population Mitotic Cells (%): 18% and 42%
  Population Normal (%): 90%
  Population Pyknosed Nuclei (%): 1% and 3%
  Population Tubulin-Different-Phenotype (%): 56% and 45%
  Total Cell Count: 617 and 528
